Read-outs that look alike come from different tables or passages of the source. Blank lines part the entries; values can stand above or below the compound they belong to.
Tests used:
[1] = biological target: pol β; settings: linear mixed-mode inhibition mechanism; cited from earlier work
[2] = test system: human cancer cell lines A549, MCF7, PANC-1, UACC903; assay: MTS assay of cell proliferation, cell lines not specified; type: cell-based; settings: combination with honokiol, cell line not specified
In short: (§1)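 Cells grown in DMEM with 10% FBS at 37 °C and 5% CO2. Plated at 5 × 10^3 per well, grown 24 h, then exposed 24 or 72 h to test compound alone or in pairs: 10 μM bleomycin-type or 250 μM alkylating agent added to the lignan, or 10 μM lignan added to either. DMSO 0.2% final; vehicle controls. MTS/PMS for 4 h; A492; cell-free background. Triplicate; IC50 fit, 95% CI.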

[3] = test system: UACC903 cells; assay: MTS assay of cell proliferation, UACC903; type: cell-based, human; settings: for IC50: Homo sapiens; for decrease of EC50 due to HNL/BLM combination: UACC903, combination with honokiol (10 μM)
In short: as §1

[4] = test system: MCF7 cells; assay: MTS assay of cell proliferation, MCF7; type: cell-based, human; settings: for IC50: Homo sapiens; for decrease of EC50 due to HNL/BLM combination: MCF7, combination with honokiol (10 μM)
In short: as §1

[5] = test system: A549 cells; assay: MTS assay of cell proliferation, A549; type: cell-based, human; settings: for IC50: Homo sapiens
In short: as §1

[6] = test system: GM12878 cells; assay: MTS assay of cell proliferation, GM12878; type: cell-based, human; settings: for IC50: Homo sapiens
In short: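 Lymphoblasts grown in RPMI 1640 with 15% FBS at 37 °C and 5% CO2. Plated at 5 × 10^3 per well, grown 24 h, then exposed 24 or 72 h to test compound alone or with 10 μM lignan inhibitor added. DMSO 0.2% final; vehicle controls. MTS/PMS in PBS pH 7.2 for 4 h at 37 °C; A492; cell-free background. Triplicate; normalized absorbance fitted for IC50 with 95% CI.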

[7] = test system: PANC1 cells; assay: MTS assay of cell proliferation, PANC1; type: cell-based, human; settings: for IC50: Homo sapiens
In short: as §1

[8] = PANC1, combination with honokiol (10 μM)

Compound: C=C(C)[C@@H]1CC[C@]2(C)[C@H](CC=C3[C@@H]4C[C@@](C)(C(=O)O)CC[C@]4(C)CC[C@]32C)[C@@]1(C)CCC(=O)O [koetjapic acid]
Ki [1]: low micromolar range

decrease of EC50 due to HNL/TMZ combination [2]: up to three-fold | decrease of EC50 due to HNL/TMZ combination ([2]; listed as temozolomide): three-fold | IC50 ([4]; MCF7, 24 h, read-out: −log(IC50) (95% CI), MCF7, 24 h, tested compound alone (converted)): 501 µM | IC50 ([4]; MCF7, 72 h, read-out: −log(IC50) (95% CI), MCF7, 72 h, tested compound alone (converted)): 200 µM | IC50 ([5]; A549, 24 h, read-out: −log(IC50) (95% CI), A549, 24 h, tested compound alone (converted)): 398 µM | IC50 ([5]; A549, 72 h, read-out: −log(IC50) (95% CI), A549, 72 h, tested compound alone (converted)): 251 µM | IC50 ([7]; PANC-1, 24 h, read-out: −log(IC50) (95% CI), PANC1, 24 h, tested compound alone (converted)): 316 µM | IC50 ([7]; PANC-1, 72 h, read-out: −log(IC50) (95% CI), PANC1, 72 h, tested compound alone (converted)): 158 µM | decrease of EC50 due to HNL/TMZ combination [7, 8]: up to three-fold
Compound: Cn1nnc2c(C(N)=O)ncn2c1=O [TMZ, temozolomide]
IC50 ([3]; UACC-903, 24 h, read-out: −log(IC50) (95% CI), UACC903, 24 h, tested compound alone (converted)): 631 µM | IC50 ([3]; UACC-903, 72 h, read-out: −log(IC50) (95% CI), UACC903, 72 h, tested compound alone (converted)): 316 µM | IC50 ([6]; 24 h, read-out: −log(IC50) (95% CI), GM12878, 24 h, tested compound alone (converted)): < 1000 µM | IC50 ([6]; 72 h, read-out: −log(IC50) (95% CI), GM12878, 72 h, tested compound alone (converted)): 316 µM

Compound: bleomycin [BLM]
−log(IC50) (95% CI) ([3]; UACC903, 24 h, supplemented with 10 μM HNL): 5.5 (5.4, 5.7) | −log(IC50) (95% CI) ([3]; UACC903, 24 h, tested compound alone): 4.9 (4.7, 5.0) | −log(IC50) (95% CI) ([3]; UACC903, 72 h, supplemented with 10 μM HNL): 6.3 (6.0, 6.5) | −log(IC50) (95% CI) ([3]; UACC903, 72 h, tested compound alone): 5.22 (5.1, 5.4) | decrease of EC50 due to HNL/BLM combination [3]: up to 10 fold | decrease of EC50 due to HNL/BLM combination ([3]; listed as bleomycin): 10 fold | −log(IC50) (95% CI) ([4]; MCF7, 24 h, supplemented with 10 μM HNL): 6.0 (5.7, 6.2) | −log(IC50) (95% CI) ([4]; MCF7, 24 h, tested compound alone): 4.9 (4.8, 5.0) | −log(IC50) (95% CI) ([4]; MCF7, 72 h, supplemented with 10 μM HNL): 6.3 (6.1, 6.6) | −log(IC50) (95% CI) ([4]; MCF7, 72 h, tested compound alone): 5.3 (5.2, 5.4) | decrease of EC50 due to HNL/BLM combination [4]: up to 10 fold | decrease of EC50 due to HNL/BLM combination ([4]; listed as bleomycin): 10 fold | −log(IC50) (95% CI) ([5]; A549, 24 h, supplemented with 10 μM HNL): 5.30 (5.18, 5.43) | −log(IC50) (95% CI) ([5]; A549, 24 h, tested compound alone): 4.8 (4.7, 5.0) | −log(IC50) (95% CI) ([5]; A549, 72 h, supplemented with 10 μM HNL): 5.6 (5.5, 5.7) | −log(IC50) (95% CI) ([5]; A549, 72 h, tested compound alone): 5.2 (5.0, 5.3) | −log(IC50) (95% CI) ([6]; GM12878, 24 h, supplemented with 10 μM HNL): 4.2 (4.0, 4.3) | −log(IC50) (95% CI) ([6]; GM12878, 24 h, tested compound alone): 4.1 (3.91, 4.3) | −log(IC50) (95% CI) ([6]; GM12878, 72 h, supplemented with 10 μM HNL): 4.20 (4.0, 4.4) | −log(IC50) (95% CI) ([6]; GM12878, 72 h, tested compound alone): 4.1 (4.0, 4.3) | −log(IC50) (95% CI) ([7]; PANC1, 24 h, supplemented with 10 μM HNL): 5.9 (5.7, 6.2) | −log(IC50) (95% CI) ([7]; PANC1, 24 h, tested compound alone): 4.9 (4.7, 5.1) | −log(IC50) (95% CI) ([7]; PANC1, 72 h, supplemented with 10 μM HNL): 6.09 (5.9, 6.3) | −log(IC50) (95% CI) ([7]; PANC1, 72 h, tested compound alone): 5.2 (5.0, 5.3) | decrease of EC50 due to HNL/BLM combination [7, 8]: up to 10 fold | decrease of EC50 due to HNL/BLM combination ([7]; PANC1, combination with honokiol (10 μM), listed as bleomycin): 10 fold

Reference: PMC5665024 (Chemical research in toxicology, 2017)
